Test results reported in ChEMBL document CHEMBL4699419, “Antileishmanial assessment of isoxazole derivatives against L. donovani” (RSC Med Chem, 2020).
Calls of active or inactive are those of the source. The rule behind the calls is not given here.

Experiments:
[1] = tested on: Leishmania donovani; experiment: (§1) Antileishmanial activity against Leishmania donovani amastigotes infected in golden hamster assessed as reduction in parasite burden in spleen at 50 mg/kg, ip initiated after 2 days of pre-treatment biopsy administered for 5 days and measured on day 7 by giemsa staining based assay relative to control; format: functional; settings: 168 h, time 7 day
Procedure, shortened: (§2)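 Male inbred golden hamsters, 40–45 g, infected with L. donovani. Animals with +1 infection on pre-treatment spleen biopsy randomized, five per group. Intraperitoneal dosing in a vehicle of 10% Tween-80/ethanol (70:30) in ddH2O, 10% final, began 2 days after biopsy and ran 5 consecutive days; vehicle-only controls. Giemsa-stained spleen biopsies taken on day 7 or 28; percentage inhibition computed from initial, treated and untreated-control amastigote counts.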

[2] = tested on: Leishmania donovani; experiment: as §1, with “28” for “7”; format: functional; settings: for inhibition in vivo at 50 mg/kg: 672 h, time 28 day; procedure, shortened: as §2
[3] = Cytotoxicity against mouse J774A1 cells assessed as reduction in cell viability incubated for 48 hrs by MTT assay; format: cell-based, J774.A1
Procedure, shortened: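 J774A.1 macrophages, 0.2 × 10^6 per well, incubated overnight at 37 °C in 5% CO2, then exposed to compounds in DMSO for 48 h, with DMSO dilutions as controls. Viability read by MTT formazan at 600 nm. CC50 = 50% viability reduction versus medium-only cells, from probit regression; three independent experiments.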

[4] = tested on: Leishmania donovani; experiment: Antileishmanial activity against Leishmania donovani MHOM/IN/80/Dd8 promastigotes harboring luciferase reporter gene infected in mouse J774 cells assessed as inhibition of amastigote growth incubated for 72 hrs by Steady-Glo luminescence assay; format: functional, organism-based; settings: Leishmania donovani, MHOM/IN/80/Dd8, J774, 72 h; read-out: IC50
Procedure, shortened: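 J774A.1 mouse macrophages (2 × 10^5 per well, RPMI-1640 + 10% FCS, 37 °C CO2) infected after 24 h with stationary-phase luciferase-transgenic promastigotes at 1:10 macrophage:parasite; compounds in complete medium for 72 h at 37 °C. Medium swapped for PBS, Steady-Glo added, luminescence read; % inhibition vs untreated control RLU. IC50 by Probit log dose/response regression, three independent experiments.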

[5] = tested on: Leishmania donovani; experiment: Antileishmanial activity against late log phase promastigote stage of Leishmania donovani MHOM/IN/80/Dd8 harboring luciferase reporter gene incubated for 72 hrs by Steady-Glo luminescence assay; format: functional, organism-based; settings: Leishmania donovani, MHOM/IN/80/Dd8, 72 h; read-out: IC50
Procedure, shortened: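 Luciferase-transfected promastigotes kept at 25 ± 1 °C in medium 199 + 10% heat-inactivated FCS + G418 (20 μg ml–1). Late-log cells (5 × 10^5 per well) grown 72 h with graded compound concentrations from DMSO, DMSO dilution controls. Aliquot mixed 1:1 with Steady-Glo, luminescence (RLU) read; % inhibition vs control. IC50 by Probit regression, three independent experiments.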

[6] = Selectivity index, ratio of CC50 for mouse J774.A1 cells to IC50 for amastigote form of Leishmania donovani MHOM/IN/80/Dd8; format: toxicity; settings: read-out: Ratio CC50/IC50
Procedure, shortened: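 Macrophages infected at a 1:10 ratio with stationary promastigotes, then treated 72 h at 37 °C; luminescence read with Steady-Glo. IC50 values from probit analysis.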

Compound	inhibition in vivo at 50 mg/kg [1] [%]	inhibition ([2]; time 28.0 day)	CC50 at 48 h [3] [µM]	IC50 [4] [µM]	IC50 [5] [µM]	selectivity ratio [6]	inhibition in vivo at 50 mg/kg [2] [%]
COC(=O)c1c(NCCNc2ccnc3cc(Cl)ccc23)noc1-c1ccc(Cl)cc1Cl	19.3	inactive	3.45	0.85	1.86	4.05	–
COC(=O)c1c([N+](=O)[O-])noc1-c1cccc(-c2ncoc2C)c1	–	–	18.4	7.1	0.86	2.5	–
CCCNC(=O)c1c([N+](=O)[O-])noc1-c1ccc([N+](=O)[O-])cc1	–	–	76.2	21.3	3.07	3.57	–
COc1ccc(CNC(=O)c2c([N+](=O)[O-])noc2-c2ccc(Cl)cc2Cl)cc1	–	–	80.5	2.03	3.42	39.6	–
COC(=O)c1c(NCCNc2cc(C(F)(F)F)nc3c(C(F)(F)F)cccc23)noc1-c1ccc([N+](=O)[O-])cc1	–	–	73	18.1	10.1	4.03	–
COC(=O)c1c(NCCCNc2ccnc3cc(Cl)ccc23)noc1-c1ccc(Cl)cc1Cl	62	–	31.1	3.21	3.82	9.67	9.23
COC(=O)c1c([N+](=O)[O-])noc1-c1ccccc1Cl	–	–	80	16.6	2.72	4.82	–
COC(=O)c1c(NCCCN2CCOCC2)noc1-c1cc2c(cc1[N+](=O)[O-])OCO2	–	–	65	17	27.8	3.82	–
COc1cccc(CNC(=O)c2c([N+](=O)[O-])noc2-c2ccc(Cl)cc2)c1	–	–	68.5	3.43	2.79	20	–
COC(=O)c1c(NCc2ccc(Cl)cc2)noc1-c1ccc([N+](=O)[O-])cc1	–	–	78.3	7.88	3.79	9.93	–
COC(=O)c1c(NCCCNc2ccnc3cc(Cl)ccc23)noc1-c1cc2c(cc1[N+](=O)[O-])OCO2	–	–	73.6	16.1	7.75	4.55	–
COC(=O)c1c([N+](=O)[O-])noc1-c1cc(-c2ccccc2Cl)n(-c2ccccc2)n1	–	–	79.9	21.2	0.76	3.76	–
COC(=O)c1c(NCCNc2cc(C(F)(F)F)nc3c(C(F)(F)F)cccc23)noc1-c1ccc(Cl)cc1Cl	–	–	99	20.3	48.2	4.86	–
COc1cccc(CNC(=O)c2c([N+](=O)[O-])noc2-c2ccc(Cl)cc2Cl)c1	–	–	61.1	11.3	3.02	5.41	–
COc1ccc(CNC(=O)c2c([N+](=O)[O-])noc2-c2ccc([N+](=O)[O-])cc2)cc1	–	–	69.6	2.06	3.52	33.8	–
COC(=O)c1c(NCc2ccc(Cl)cc2)noc1-c1cc2c(cc1[N+](=O)[O-])OCO2	13.5	–	33	4.59	15.5	7	2.08
COC(=O)c1c(NCc2ccc(OC)cc2OC)noc1-c1ccc(Cl)cc1Cl	50.9	–	32.1	5.48	8.34	6	38
COC(=O)c1c(NCCCCNc2ccnc3cc(Cl)ccc23)noc1-c1ccc(Cl)cc1Cl	–	–	93.5	27.6	5.93	3.39	–
O=C(Nc1ccccc1)c1c([N+](=O)[O-])noc1-c1ccc(Cl)cc1	–	–	89.3	3.56	2.81	25.1	–
COC(=O)c1c(NCCCCNc2ccnc3cc(Cl)ccc23)noc1-c1ccccc1F	–	–	70.9	19.9	10.6	3.56	–
